Reference: ChEMBL document CHEMBL3875209, “Synthesis and biological evaluation of cis-restricted triazole/tetrazole mimics of combretastatin-benzothiazole hybrids as tubulin polymerization inhibitors and apoptosis inducers” (Bioorg Med Chem, 2017)
Active and inactive are the calls of the source. The rule behind the calls is not given here.

Columns and labels:
A549 [1] = assay: Induction of apoptosis in human A549 cells assessed as necrotic cells at 100 nM after 48 hrs by Annexin-V FITC/propidium iodide staining based flow cytometry (reference value: 0.1%); format: functional
A549 [2] = assay: Induction of apoptosis in human A549 cells assessed as early apoptotic cells at 50 nM after 48 hrs by Annexin-V FITC/propidium iodide staining based flow cytometry (reference value: 5.2%); format: functional
A549 [3] = assay: Inhibition of alpha-tubulin polymerization in human A549 cells assessed as increase in soluble tubulin fraction at 1 uM after 48 hrs by Western blot method; format: cell-based
In short: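 A549 cells (1 × 10⁵/well) treated at 1 µM for 48 h alongside DMSO, CA-4 and paclitaxel controls. Soluble fraction released with warm Pipes-KOH pH 6.8/Triton lysis buffer (3 min, 30 °C); insoluble fraction taken in Laemmli buffer. Both fractions blotted on SDS-10% PAGE with anti-α-tubulin and ECL detection.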

[4] = Antiproliferative activity against human DU145 cells after 48 hrs by MTT assay; format: functional, cell-based; details: DU-145, 48 h
In short: (§1)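 MTT assay. Cells seeded in DMEM with 10% FBS and left 24 h at 37 °C in CO2 before compound treatment for 48 h. MTT (5 mg/mL stock) added for 4 h, formazan dissolved in DMSO, absorbance read at 570 nm. IC50 taken as the mean of three independent experiments.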

[5] = Cell cycle arrest in human A549 cells assessed as accumulation at G2/M phase at 100 nM after 48 hrs by propidium iodide staining based flow cytometry; format: functional
In short: (§2)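 A549 cells exposed for 48 h at 50 or 100 nM. Cells harvested, washed in PBS, fixed in ice-cold 70% ethanol and stained with propidium iodide. Phase distribution (G0/G1, S, G2/M) measured by flow cytometry against untreated cells.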

Sus scrofa = species: Sus scrofa; assay: Inhibition of porcine brain tubulin polymerization at 3 uM in presence of GTP by fluorescence assay relative to control
In short: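 Fluorescence-reporter tubulin polymerization kit: PEM buffer with […], compound at 3 µM final, CA-4 as positive control. Fluorescence followed at ex 360/em 420 nm for 1 h at 37 °C. Mean ± SD of two experiments run in triplicate.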

A549 [6] = assay: Induction of apoptosis in human A549 cells assessed as late apoptotic cells at 50 nM after 48 hrs by Annexin-V FITC/propidium iodide staining based flow cytometry (reference value: 0.6%); format: functional
[7] = Cell cycle arrest in human A549 cells assessed as accumulation at G0/G1 phase at 100 nM after 48 hrs by propidium iodide staining based flow cytometry (reference value: 78.5%); format: functional; in short: as §2
A549 [8] = assay: Induction of apoptosis in human A549 cells assessed as nuclei condensation at 50 nM after 48 hrs by Hoechst 33258 staining based fluorescence microscopic analysis; format: functional, cell-based
In short: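 A549 cells (5 × 10⁴/well) allowed to adhere 48 h, then treated at 50 nM for 48 h at 37 °C. Fixed in 4% paraformaldehyde at 4 °C for 10 min and stained with Hoechst 33258 (5 µg/mL) for 30 min at room temperature. Nuclear condensation scored by fluorescence microscopy (ex 350/em 460 nm, 10X).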

[9] = Cell cycle arrest in human A549 cells assessed as accumulation at S phase at 100 nM after 48 hrs by propidium iodide staining based flow cytometry (reference value: 9.4%); format: functional; in short: as §2
[10] = Antiproliferative activity against human A549 cells after 48 hrs by MTT assay; format: functional, cell-based; details: A549, 48 h; in short: as §1
A549 [11] = assay: Induction of ROS generation in human A549 cells at 50 nM after 48 hrs by DCFDA staining based flow cytometry (reference value: 4.4%); format: functional
[12] = Cell cycle arrest in human A549 cells assessed as accumulation at G2/M phase after 48 hrs by propidium iodide staining based flow cytometry; format: functional; in short: as §2
A549 [13] = assay: Induction of apoptosis in human A549 cells assessed as late apoptotic cells at 100 nM after 48 hrs by Annexin-V FITC/propidium iodide staining based flow cytometry (reference value: 0.6%); format: functional
A549 [14] = assay: Induction of apoptosis in human A549 cells assessed as live cells at 100 nM after 48 hrs by Annexin-V FITC/propidium iodide staining based flow cytometry (reference value: 94.2%); format: functional
A549 [15] = assay: Induction of apoptosis in human A549 cells assessed as early apoptotic cells at 100 nM after 48 hrs by Annexin-V FITC/propidium iodide staining based flow cytometry (reference value: 5.2%); format: functional
[16] = Inhibition of porcine brain tubulin polymerization in presence of GTP by fluorescence assay; design: species or system Sus scrofa
In short: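 Tubulin polymerization IC50: compounds preincubated with tubulin at 0.5, 1, 2, 3 and 5 µM. Reactions in PEM buffer with […], polymerization followed by reporter fluorescence at ex 360/em 420 nm, with CA-4 as reference.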

[17] = Cell cycle arrest in human A549 cells assessed as accumulation at G0/G1 phase at 50 nM after 48 hrs by propidium iodide staining based flow cytometry (reference value: 78.5%); format: functional; in short: as §2
A549 [18] = assay: Induction of apoptosis in human A549 cells assessed as increase in caspase-3 expression at 50 nM after 48 hrs by Western blot method; format: functional, cell-based
In short: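 Caspase-3 western blot of A549 lysates after 48 h at 50 nM. Proteins extracted in RIPA buffer, 50 µg per lane on 10% SDS-PAGE, transferred to PVDF and blocked with BSA. Primary antibody incubated 24 h, HRP secondary 1 h, chemiluminescent detection, with β-actin as loading control.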

A549 [19] = assay: Induction of ROS generation in human A549 cells at 100 nM after 48 hrs by DCFDA staining based flow cytometry (reference value: 4.4%); format: functional
A549 [20] = assay: Induction of mitochondrial membrane potential loss in human A549 cells at 50 nM after 48 hrs by JC-1 staining based flow cytometry (reference value: 3.8%); format: functional
[21] = Antiproliferative activity against human HeLa cells after 48 hrs by MTT assay; format: functional, cell-based; in short: as §1
A549 [22] = assay: Induction of mitochondrial membrane potential loss in human A549 cells at 100 nM after 48 hrs by JC-1 staining based flow cytometry (reference value: 3.8%); format: functional
[23] = Cell cycle arrest in human A549 cells assessed as accumulation at G2/M phase at 50 nM after 48 hrs by propidium iodide staining based flow cytometry (reference value: 12.1%); format: functional; in short: as §2
A549 [24] = assay: Induction of mitochondrial membrane potential loss in human A549 cells assessed as intact mitochondrial membrane at 100 nM after 48 hrs by JC-1 staining based flow cytometry (reference value: 95.9%); format: functional
[25] = Antiproliferative activity against human MCF7 cells after 48 hrs by MTT assay; format: functional, cell-based; details: MCF7, 48 h; in short: as §1
A549 [26] = assay: Induction of mitochondrial membrane potential loss in human A549 cells assessed as intact mitochondrial membrane at 50 nM after 48 hrs by JC-1 staining based flow cytometry (reference value: 95.9%); format: functional
Homo sapiens = species: Homo sapiens; assay: Inhibition of colchicine binding to tubulin (unknown origin) at 5 to 20 uM after 60 mins by fluorescence assay
In short: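 Tubulin (3 µM) incubated with compound at 5–20 µM, with and without colchicine (3 µM), in 30 mM Tris for 60 min at 37 °C. Fluorescence read at ex 350/em 435 nm. Tris blank and the colchicine-free signal were subtracted, and values normalized to DMSO. CA-4 and vinblastine served as controls.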

A549 [27] = assay: Induction of apoptosis in human A549 cells after 48 hrs by Annexin-V FITC/propidium iodide staining based flow cytometry; format: functional, cell-based
[28] = Antiproliferative activity against human HepG2 cells after 48 hrs by MTT assay; format: functional, cell-based; details: HepG2, 48 h; in short: as §1
[29] = Depolarization of mitochondrial membrane potential in human A549 cells after 48 hrs by JC-1 staining based flow cytometry; format: functional, cell-based
[30] = Cell cycle arrest in human A549 cells assessed as accumulation at S phase at 50 nM after 48 hrs by propidium iodide staining based flow cytometry (reference value: 9.4%); format: functional; in short: as §2
A549 [31] = assay: Inhibition of alpha-tubulin polymerization in human A549 cells assessed as disruption of microtubule organization at 50 nM after 48 hrs by FITC/DAPI staining based immunofluorescence microscopic assay; format: cell-based
In short: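 A549 cells on coverslips treated at 50 nM for 48 h. Fixed in 3.5% formaldehyde/PBS, permeabilized with Triton X-100/Tween-20, blocked in 2% BSA. Anti-tubulin primary (1:200, 4 h) and FITC anti-mouse secondary (1:500, 1 h), DAPI mounting, confocal imaging.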

A549 [32] = assay: Induction of apoptosis in human A549 cells assessed as necrotic cells at 50 nM after 48 hrs by Annexin-V FITC/propidium iodide staining based flow cytometry (reference value: 0.1%); format: functional
A549 [33] = assay: Induction of apoptosis in human A549 cells assessed as live cells at 50 nM after 48 hrs by Annexin-V FITC/propidium iodide staining based flow cytometry (reference value: 94.2%); format: functional

| SMILES | Activity (A549 [1]) | inhibition (A549 [3]) | IC50 [4] | inhibition (Sus scrofa) | Activity [7] | Activity (A549 [8]) | Activity [9] | IC50 [10] | Activity (A549 [13]) | Activity (A549 [14]) | Activity (A549 [15]) | IC50 [16] | Activity (A549 [19]) | IC50 [21] | Activity (A549 [22]) | Activity [23] | Activity (A549 [24]) | IC50 [25] | inhibition (Homo sapiens) | IC50 [28] | further results |
| --- | --- | --- | --- | --- | --- | --- | --- | --- | --- | --- | --- | --- | --- | --- | --- | --- | --- | --- | --- | --- | --- |
| COc1ccc2nc(-c3ccc(-n4cnnc4-c4cc(OC)c(OC)c(OC)c4)c(C)c3)sc2c1 | 1.1% | Active | 480 nM | 72.9% | 21.5% | Active | 17.6% | 54 nM | 9.2% | 66% | 23.7% | 1670 nM | 12.3% | 160 nM | 16.9% | 25.9% | 80.5% | 1130 nM | Active | 670 nM | Activity (A549 [2]): 13.5%; Activity [5]: 59.5%; Activity (A549 [6]): 8.1%; Activity (A549 [11]): 6.8%; Activity [12]: Dose-dependent effect; Activity [17]: 63.7%; Activity (A549 [18]): Active; Activity (A549 [20]): 11%; Activity (A549 [26]): 87.2%; Activity (A549 [27]): Dose-dependent effect; Activity [29]: Dose-dependent effect; Activity [30]: 10.6%; inhibition (A549 [31]): Active; Activity (A549 [32]): 1.1%; Activity (A549 [33]): 77.3% |
| Cc1cc(-c2nc3cc(F)ccc3s2)ccc1N | – | – | – | – | – | – | – | – | – | – | – | – | 10% | – | 16% | – | 81.8% | – | – | – | – |
| COc1cc(-c2nncn2-c2ccc(-c3nc4ccc(F)cc4s3)cc2C)cc(OC)c1OC | 0.7% | Active | 280 nM | 74.4% | 19.8% | Active | 15.4% | 48 nM | 8.2% | 63.9% | 27.2% | 1000 nM | 20.9% | 150 nM | 22.2% | 25.1% | 74.4% | 1410 nM | Active | 300 nM | Activity (A549 [2]): 15.1%; Activity [5]: 65.5%; Activity (A549 [6]): 5.8%; Activity (A549 [11]): 10.4%; Activity [12]: Dose-dependent effect; Activity [17]: 60.6%; Activity (A549 [18]): Active; Activity (A549 [20]): 12.8%; Activity (A549 [26]): 85.2%; Activity (A549 [27]): Dose-dependent effect; Activity [29]: Dose-dependent effect; Activity [30]: 14.7%; inhibition (A549 [31]): Active; Activity (A549 [32]): 0.8%; Activity (A549 [33]): 78.3% |
| COc1ccc(/C=C\c2cc(OC)c(OC)c(OC)c2)cc1O [COMBRETASTATIN A4] | 1.7% | Active | 69 nM | 73.2% | 26.1% | Active | 15.9% | 58 nM | 13.3% | 60.8% | 24.2% | 1600 nM | 18% | 5 nM | 21.8% | 31.3% | 74.9% | 43 nM | Active | 9 nM | Activity [30]: 12.6%; inhibition (A549 [31]): Active |
